Laboratory results reported in ChEMBL document CHEMBL4196105, “Discovery of β-Arrestin Biased Ligands of 5-HT7R” (J Med Chem, 2018).
pKi: −log10 of the molar value. Active and inactive are the calls of the source. No cut-off for these calls is given here.

Columns and labels:
[1] = target: T1, 5-hydroxytryptamine receptor 7 (Homo sapiens, UniProt P34969); test: Inverse agonist activity at human 5-HT7 receptor expressed in HEK293 cells assessed as decrease in Gs protein-mediated cAMP accumulation by luminescence-based assay; assay type: functional, cell-based
T1 sequence (P34969 whole entry): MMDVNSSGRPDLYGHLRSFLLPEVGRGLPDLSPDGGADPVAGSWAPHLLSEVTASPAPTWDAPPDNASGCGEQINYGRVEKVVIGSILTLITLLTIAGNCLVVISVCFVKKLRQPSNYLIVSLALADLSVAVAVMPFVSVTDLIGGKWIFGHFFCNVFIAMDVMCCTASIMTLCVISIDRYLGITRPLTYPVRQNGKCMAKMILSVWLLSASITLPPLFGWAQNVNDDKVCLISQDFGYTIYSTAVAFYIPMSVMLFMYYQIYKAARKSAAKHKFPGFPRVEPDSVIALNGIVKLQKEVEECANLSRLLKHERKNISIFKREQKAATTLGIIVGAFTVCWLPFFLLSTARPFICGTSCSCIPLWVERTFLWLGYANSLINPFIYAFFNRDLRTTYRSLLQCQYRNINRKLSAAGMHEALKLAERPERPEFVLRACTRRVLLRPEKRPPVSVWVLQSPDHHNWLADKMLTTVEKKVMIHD
Summary of the method: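 HEK293 cells transiently transfected by calcium phosphate with human 5-HT7R and GloSensor-22F cAMP biosensor. After 5-6 h recovery, loaded with GloSensor reagent in HBSS/20 mM HEPES, pH 7.4. Test compounds at 0.01 nM-100 μM final; antagonist mode uses 5-HT stimulation. Luminescence read. Data normalised to 5-HT or SB269970 (100%) and vehicle (0%). Three experiments, at least triplicate.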

[2] = test system: Mus musculus; test: Sleep promoting activity in C57B1/6J mouse assessed as decrease in total rapid eye movement sleep time at 30 mg/kg, ip measured over 4 hrs by electroencephalogram method; assay type: functional; set-up: scale not given: the % may be the effect or the level left
Summary of the method: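 Adult male C57Bl/6J mice, 10 weeks old, with parietal EEG screw electrodes implanted under ketamine. EEG and EMG recorded for 8 h from 9 AM, starting one day before dosing as baseline. On test day, 30 mg/kg i.p. at the start of the light phase, with EEG/EMG recorded for 8 h and scored in 2-h bins. n = 6-9 per group; mean ± SEM versus vehicle.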

[3] = target: T2, 5-hydroxytryptamine receptor 3A (Homo sapiens, UniProt P46098); test: Displacement of [3H]LSD from human 5-HT3 receptor expressed in HEK cell membranes after 1.5 hrs by microbeta scintillation counting method
T2 sequence (P46098 whole entry): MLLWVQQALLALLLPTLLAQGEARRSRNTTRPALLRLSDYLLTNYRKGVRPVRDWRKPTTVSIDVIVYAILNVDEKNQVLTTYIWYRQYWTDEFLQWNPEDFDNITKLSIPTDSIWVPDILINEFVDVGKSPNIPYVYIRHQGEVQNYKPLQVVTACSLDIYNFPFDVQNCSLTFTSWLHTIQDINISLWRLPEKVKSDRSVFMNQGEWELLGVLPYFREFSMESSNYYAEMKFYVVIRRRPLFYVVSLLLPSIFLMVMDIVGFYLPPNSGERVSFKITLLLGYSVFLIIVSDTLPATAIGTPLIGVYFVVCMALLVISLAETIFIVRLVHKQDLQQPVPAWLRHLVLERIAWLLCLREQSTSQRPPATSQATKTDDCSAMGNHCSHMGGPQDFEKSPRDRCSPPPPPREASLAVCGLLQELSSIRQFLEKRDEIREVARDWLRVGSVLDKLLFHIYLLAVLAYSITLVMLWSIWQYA
Summary of the method: (§1)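 Radioligand binding performed by the NIMH Psychoactive Drug Screening Program. Crude membranes from cells expressing recombinant receptor, with [3H]LSD, in 50 mM Tris-HCl, 10 mM MgCl2, 1 mM EDTA, pH 7.4. Eleven test concentrations. Incubated 1.5 h at room temperature, protected from light. Filtered onto PEI-soaked GF/B filters, then scintillation counting. IC50 converted to Ki; at least three experiments in triplicate.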

[4] = target: 5-hydroxytryptamine receptor 5A (Homo sapiens, UniProt P47898); test: Displacement of [3H]LSD from human 5-HT5A receptor expressed in HEK cell membranes after 1.5 hrs by microbeta scintillation counting method; summary of the method: as §1
Sequence of 5-hydroxytryptamine receptor 5A (P47898 whole entry): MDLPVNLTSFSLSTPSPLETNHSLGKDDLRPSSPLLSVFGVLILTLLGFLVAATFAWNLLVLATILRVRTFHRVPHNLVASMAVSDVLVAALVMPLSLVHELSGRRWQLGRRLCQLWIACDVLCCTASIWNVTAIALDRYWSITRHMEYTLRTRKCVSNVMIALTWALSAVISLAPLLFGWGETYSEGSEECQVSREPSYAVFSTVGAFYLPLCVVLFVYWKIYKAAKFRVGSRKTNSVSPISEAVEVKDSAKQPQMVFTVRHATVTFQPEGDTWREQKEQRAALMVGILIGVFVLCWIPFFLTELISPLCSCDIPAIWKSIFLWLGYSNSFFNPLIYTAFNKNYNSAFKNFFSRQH

[5] = organism: Homo sapiens; test: Selectivity index, ratio of Ki for human 5-HT1E receptor to Ki for human 5-HT7 receptor
Summary of the method: (§2)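 Selectivity index taken as Ki at the other 5-HT receptor subtype divided by Ki at 5-HT7R, each from [3H]LSD membrane binding run by the NIMH PDSP. Ki values are means of at least three experiments in triplicate.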

[6] = Terminal half-life in ICR mouse at 5 mg/kg, iv by LC-MS/MS analysis; assay type: ADME, organism-based; details: in vivo, read-out: beta t1/2 (converted)
Summary of the method: (§3)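 Male ICR mice, 7~8 weeks, 30 ± 5 g; single dose 5 mg/kg IV (n = 5) or 50 mg/kg oral (n = 4). Plasma protein-precipitated with acetonitrile containing internal standard, then LC-MS/MS. Non-compartmental analysis; AUClast by trapezoidal rule. Mean ± SD.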

[7] = target: 5-hydroxytryptamine receptor 1E (Homo sapiens, UniProt P28566); test: Displacement of [3H]LSD from human 5-HT1E receptor expressed in HEK cell membranes after 1.5 hrs by microbeta scintillation counting method; summary of the method: as §1
Sequence of 5-hydroxytryptamine receptor 1E (P28566 whole entry): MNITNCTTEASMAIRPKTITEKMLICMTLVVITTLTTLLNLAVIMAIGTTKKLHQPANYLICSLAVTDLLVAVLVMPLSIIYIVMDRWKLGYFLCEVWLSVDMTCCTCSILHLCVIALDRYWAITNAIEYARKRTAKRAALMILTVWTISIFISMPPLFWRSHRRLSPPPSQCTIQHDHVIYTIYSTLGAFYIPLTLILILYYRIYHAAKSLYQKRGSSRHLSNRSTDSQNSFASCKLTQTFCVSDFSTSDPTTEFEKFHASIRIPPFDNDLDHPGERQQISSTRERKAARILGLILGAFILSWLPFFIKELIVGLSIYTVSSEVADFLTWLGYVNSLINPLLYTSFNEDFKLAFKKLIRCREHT

[8] = target: T3, CYP1A2 (Homo sapiens, UniProt P05177); test: Inhibition of CYP1A2 in human liver microsomes assessed as remaining activity at 10 uM using phenacetin as substrate preincubated for 5 mins followed by addition of NADPH generating system measured after 15 mins by LC-MS analysis; assay type: ADME; details: probe phenacetin, read-out: Activity
T3 sequence (P05177 whole entry): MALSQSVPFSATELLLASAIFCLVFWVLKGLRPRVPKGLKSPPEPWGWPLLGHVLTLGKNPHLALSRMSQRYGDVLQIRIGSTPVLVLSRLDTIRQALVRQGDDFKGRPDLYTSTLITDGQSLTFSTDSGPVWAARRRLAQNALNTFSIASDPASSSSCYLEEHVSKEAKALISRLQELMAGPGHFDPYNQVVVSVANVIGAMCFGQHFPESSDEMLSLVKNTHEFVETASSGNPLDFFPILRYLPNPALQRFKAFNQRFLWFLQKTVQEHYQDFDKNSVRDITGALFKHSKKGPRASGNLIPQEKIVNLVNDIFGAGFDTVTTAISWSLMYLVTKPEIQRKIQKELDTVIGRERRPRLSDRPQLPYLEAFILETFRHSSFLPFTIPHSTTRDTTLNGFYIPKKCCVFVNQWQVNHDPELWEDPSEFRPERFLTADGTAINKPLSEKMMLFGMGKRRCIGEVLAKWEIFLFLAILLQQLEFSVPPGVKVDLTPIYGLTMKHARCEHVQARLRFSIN
Summary of the method: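 Human liver microsomes 0.25 mg/ml in 0.1 M phosphate, pH 7.4, with a probe cocktail: phenacetin 50 μM, diclofenac 10 μM, S-mephenytoin 100 μM, dextromethorphan 5 μM, midazolam 2.5 μM. Test compound at 10 μM versus 0 μM control. 5 min at 37 °C, then NADPH-generating system for 15 min. Acetonitrile quench; metabolites measured by LC/MS as % remaining activity.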

[9] = Oral bioavailability in ICR mouse at 50 mg/kg by LC-MS/MS analysis; assay type: ADME, organism-based; details: in vivo; summary of the method: as §3
[10] = organism: Homo sapiens; test: Selectivity index, ratio of Ki for human 5-HT2A receptor to Ki for human 5-HT7 receptor; summary of the method: as §2
[11] = MRT in ICR mouse at 5 mg/kg, iv by LC-MS/MS analysis; assay type: ADME, organism-based; details: in vivo; summary of the method: as §3
[12] = target: T1, 5-hydroxytryptamine receptor 7; test: Agonist activity at tTA containing TCS cleavage site-fused 5-HT7 receptor (unknown origin) expressed in tTA-dependent luciferase reporter/TEV-fused beta-arrestin2 expressing HTLA cells assessed as induction of beta-arrestin2 recruitment after 22 hrs by Tango assay relative to 5-HT; assay type: functional, cell-based
Summary of the method: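 HTLA cells (HEK293 stably expressing tTA-dependent luciferase reporter and β-arrestin2-TEV) transiently transfected with 5-HT7R-TCS-tTA. Plated in 1% dialysed FBS medium for 6 h, then given test compounds at 0.01 nM-100 μM final, about 22 h. Antagonist mode adds 1 μM 5-HT. BrightGlo luminescence read. Normalised to 5-HT (100%) and vehicle (0%). Three experiments, at least triplicate.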

Compound: Clc1ccc(-c2n[nH]c3c2CCNCC3)cc1
- Activity [1]: Active
- Activity [2]: 69.4%
- pKi [3]: < 5.00
- pKi [4]: < 5.00
- Ratio Ki [5]: 45.5
- half-life [6]: 1.78 h
- pKi [7]: 5.86
- activity at 0.25 h, 10 µM [8]: 86%
- bioavailability [9]: 90.8%
- Ratio Ki [10]: 6.2
- MRT [11]: 2.5 h
- Emax [12]: 62.8%

Compound: Cc1ccc(-c2noc3c2CCNCC3)cc1
- Activity [1]: Active
- pKi [3]: 6.38
- pKi [4]: 5.95
- Ratio Ki [5]: 112
- pKi [7]: 5.75
- Ratio Ki [10]: 8.6
- Emax [12]: 40.3%

Compound: Fc1ccc(-c2n[nH]c3c2CCNCC3)cc1
- Activity [1]: Active
- pKi [3]: < 5.00
- pKi [4]: < 5.00
- Ratio Ki [5]: 7.6
- pKi [7]: 6.10
- Ratio Ki [10]: 1.7
- Emax [12]: 53.9%
